Experimental data pooled from the literature.
Each line is one published result; the experiments were not run side by side.

c1ccc(C2CCN(c3nc(-c4ccn[nH]4)nc4ccccc34)C2)nc1 (stereo not drawn)
Papp (PAMPA; 10 µM, 3 h, pH 7.4): 41.5 ×10⁻⁶ cm/s

CCNc1ccnc(Nc2cccc(-c3cccnc3)c2)n1
Papp (PAMPA; 50 nM, 30 min): 2200 ×10⁻⁶ cm/s

CCOC(=O)[C@@]12C[C@@H]1[C@@H](n1ccc3c(NC)nc(C#Cc4ccc(Cl)s4)nc31)[C@H](O)[C@@H]2O
AUC(0-t) (male Sprague-Dawley rat, plasma; intravenous, 0.5 mg/kg): 27.6 ng·h/mL

CC[C@H](C)Nc1ccnc(Nc2cccc(-c3cccnc3)c2)n1
Papp (PAMPA; 50 nM, 30 min): 2000 ×10⁻⁶ cm/s

CCc1cc(C(=O)NC)c2nccc(N3CCc4c(cc(Cn5ccnc5)cc4-c4cn(C)nc4C(F)(F)F)C3=O)c2c1
AUC(0-inf) (male Sprague-Dawley rat, plasma; oral, 100 mg/kg, single dose): 37300 ng·h/mL

N#CC1CCCN(c2nc(-c3ccccn3)nc3ccccc23)C1 (stereo not drawn)
Papp (PAMPA; 10 µM, 3 h, pH 7.4): 22.4 ×10⁻⁶ cm/s

C=CC(=O)N1CC2CC(n3nc(-c4ccc(C(=O)Nc5ccccn5)cc4)c4c(N)ncnc43)CC2C1 (stereo not drawn)
AUC(0-t) (male Wistar rat, plasma; oral, 10 mg/kg): 2730 ng·h/mL

Cc1cn2nc(-c3cc(=O)n4cc(N5CCNC6(CC6)C5)ccc4n3)cc(C)c2n1
fraction unbound (cynomolgus monkey, plasma): 0.15

CCn1ncc2c(N3CCC(c4ccccn4)C3)nc(-c3ccccn3)nc21 (stereo not drawn)
Papp (PAMPA; 10 µM, 3 h, pH 7.4): 30.2 ×10⁻⁶ cm/s
